{
  "source": "paper PMC12461553",
  "about": "(RSC Advances, 2025)",
  "key": {"MDA-MB-231 cells [1]": {"system": "MDA-MB-231 cells", "experiment": "SRB cytotoxicity assay, MDA-MB-231", "type": "cell-based, human"}, "MCF-7 cells [2]": {"system": "MCF-7 cells", "experiment": "Cell cycle analysis", "type": "cell-based, human", "conditions": "MCF-7, 6 μM", "method_in_brief": "(§1)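 Cells were seeded at 1 × 10^5 per well and attached 24 h, then exposed to test compound for 24 h. Doxorubicin (0.5 μM) and untreated controls were run alongside. Cells were harvested, washed with PBS and stained with PI/RNase solution for DNA content. Flow cytometry gave G1, S and G2/M fractions from fluorescence intensity using predefined gates.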"}, "BEAS-2B lung cells": {"system": "BEAS-2B lung cells", "experiment": "SRB cytotoxicity assay, BEAS-2B normal cells", "type": "cell-based", "conditions": "Homo sapiens, read-out: IC50 value, BEAS-2B lung cells", "method_in_brief": "(§2)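 Dose–response SRB assay: cells at 3000 per well were attached 24 h, then treated 48 h with test compound at 0.39–25 μM. They were TCA-fixed and stained with 0.057% SRB. Bound dye was dissolved in Tris base pH 10.5 and read at 510 nm. IC50 was fitted by non-linear regression.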"}, "MDA-MB-231 cells [3]": {"system": "MDA-MB-231 cells", "experiment": "3D spheroid", "type": "cell-based, human", "conditions": "8 days", "method_in_brief": "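Single-cell suspensions in 1.5% methylcellulose/DMEM with 20% FBS were seeded at 1 × 10^5 cells per well over a 1% agarose–DMEM base for non-adherent growth. Cells were treated with test compound (0.5, 1, 2 μM) or doxorubicin and incubated 8 days. Spheres (≥20 cells) were imaged by fluorescence microscopy and counted per microscopic field.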"}, "[4]": {"system": "BCL-2 and Survivin expression in MDA-MB-231 cells", "experiment": "Gene expression analysis by RT-qPCR", "type": "cell-based, human", "method_in_brief": "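Cells were treated 48 h with varying test compound concentrations, then total RNA was extracted and checked spectrophotometrically. 2 μg RNA was reverse-transcribed to cDNA. BCL2 and Survivin transcripts were measured by RT-qPCR and quantified by the 2−ΔΔCt method against β2-microglobulin as reference gene.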"}, "HEK-293 kidney cells": {"system": "HEK-293 kidney cells", "experiment": "SRB cytotoxicity assay, HEK-293 normal cells", "type": "cell-based", "conditions": "Homo sapiens, HEK293, read-out: IC50 value, HEK-293 kidney cells", "method_in_brief": "as §2"}, "4T1 cells [5]": {"system": "4T1 cells", "experiment": "SRB cytotoxicity assay, 4T1", "type": "cell-based, murine", "method_in_brief": "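Single-dose screen: cells in DMEM/10% FBS at 37 °C, 5% CO2, seeded at 3000 per well, attached 24 h, then exposed to test compound at 25 μM final for 48 h. Fixed in cold 10% TCA, 1 h, 4 °C; stained 0.057% SRB, 30 min, dark, room temperature; rinsed with 1% acetic acid; dye solubilised in Tris base pH 10.5; absorbance 510 nm; percent cell death.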"}, "MDA-MB-231 cells [6]": {"system": "MDA-MB-231 cells", "experiment": "Cell cycle analysis", "type": "cell-based, human", "conditions": "MDA-MB-231, 4 μM", "method_in_brief": "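Cells were treated with test compound at 0.5, 1, 2 and 4 μM beside untreated controls. They were stained with propidium iodide and analysed by flow cytometry to give the percentages of cells in G1, S and G2/M phases.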"}, "4T1 cells [7]": {"system": "4T1 cells", "experiment": "Annexin V-FITC/PI apoptosis assay, 4T1", "type": "cell-based, murine", "method_in_brief": "(§3)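 Cells were seeded at 1 × 10^5 per well and allowed to adhere 24 h, then treated 24 h with test compound (2, 4, 6 μM) alongside untreated controls. They were harvested, washed in PBS and stained with annexin V-FITC plus PI in binding buffer, 20 min, dark, room temperature. Flow cytometry gave percentages of viable, early apoptotic, late apoptotic and necrotic cells.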"}, "MCF-7 cells [8]": {"system": "MCF-7 cells", "experiment": "Annexin V-FITC/PI apoptosis assay, MCF-7", "type": "cell-based, human", "method_in_brief": "as §3"}, "4T1 cells [9]": {"system": "4T1 cells", "experiment": "Cell cycle analysis", "type": "cell-based, murine", "conditions": "4T1, 6 μM", "method_in_brief": "as §1"}, "MCF-7 cells [10]": {"system": "MCF-7 cells", "experiment": "SRB cytotoxicity assay, MCF-7", "type": "cell-based, human"}},
  "data": [
    {"smiles": "Cc1ccc(C(=O)c2c(-c3ccccc3)n(Cc3ccccc3)c(=O)c3c2c2ccccc2n3C)cc1", "note": "[9c, 2-Benzyl-9-methyl-4-(4-methylbenzoyl)-3-phenyl-2,9-dihydro-1H-pyrido[3,4-b]indol-1-one]", "values": [
      {"measurement": "cytotoxicity at 25 µM", "setting": "MDA-MB-231 cells [1]; Homo sapiens, MDA-MB-231, 48 h, read-out: Average cell death (%) MDA-MB-231", "value": "94.7 ± 1.1", "unit": "%"},
      {"measurement": "IC50", "setting": "MDA-MB-231 cells [1]; Homo sapiens, MDA-MB-231, 48 h, read-out: IC50 value, MDA-MB-231", "value": "0.77 ± 0.03", "unit": "µM"},
      {"measurement": "Selectivity for MDA-MB-231 breast cancer cells", "setting": "MDA-MB-231 cells [1]; MDA-MB-231 over normal HEK-293 kidney and BEAS-2B lung cells", "value": "~10", "unit": "fold"},
      {"measurement": "G1 phase population", "setting": "MCF-7 cells [2]", "value": 85.6, "unit": "%"},
      {"measurement": "IC50", "setting": "BEAS-2B lung cells", "value": "7.18 ± 0.32", "unit": "µM"},
      {"measurement": "Number of spheres", "setting": "MDA-MB-231 cells [3]; MDA-MB-231, 0.5, 1, and 2 μM", "value": "reduced the number of spheres in a dose-dependent manner"},
      {"measurement": "Sphere formation", "setting": "MDA-MB-231 cells [3]; MDA-MB-231, methylcellulose", "value": "completely abrogated sphere formation"},
      {"measurement": "Expression of BCL-2", "setting": "[4]", "value": "significantly downregulated"},
      {"measurement": "Expression of Survivin", "setting": "[4]", "value": "significantly downregulated"},
      {"measurement": "IC50", "setting": "HEK-293 kidney cells", "value": "7.96 ± 0.04", "unit": "µM"},
      {"measurement": "cytotoxicity at 25 µM", "setting": "4T1 cells [5]; Mus musculus, 4T1, 48 h, read-out: Average cell death (%) 4T1", "value": "72.34 ± 0.04", "unit": "%"},
      {"measurement": "IC50", "setting": "4T1 cells [5]; Mus musculus, 4T1, 48 h, read-out: IC50 value, 4T1", "value": "3.71 ± 0.39", "unit": "µM"},
      {"measurement": "Average cell death (%) 4T1", "setting": "4T1 cells [5]; at 25 μM, 48 h, SRB assay", "value": "72.34 ±4.04", "unit": "%"},
      {"measurement": "G1 phase population", "setting": "MDA-MB-231 cells [6]", "value": 46.9, "unit": "%"},
      {"measurement": "G2/M population", "setting": "MDA-MB-231 cells [6]", "value": 41.9, "unit": "%"},
      {"measurement": "Early apoptosis", "setting": "4T1 cells [7]; 4T1, 2 μM", "value": 13.5, "unit": "%"},
      {"measurement": "Total apoptosis", "setting": "4T1 cells [7]; 4T1, 2 μM", "value": 16.5, "unit": "%"},
      {"measurement": "Early apoptosis", "setting": "4T1 cells [7]; 4T1, 4 μM", "value": 19.2, "unit": "%"},
      {"measurement": "Total apoptosis", "setting": "4T1 cells [7]; 4T1, 4 μM", "value": 23.5, "unit": "%"},
      {"measurement": "Early apoptosis", "setting": "4T1 cells [7]; 4T1, 6 μM", "value": 22, "unit": "%"},
      {"measurement": "Total apoptosis", "setting": "4T1 cells [7]; 4T1, 6 μM", "value": 27.2, "unit": "%"},
      {"measurement": "Early apoptosis", "setting": "MCF-7 cells [8]; MCF-7, 2 μM", "value": 7.2, "unit": "%"},
      {"measurement": "Total apoptotic population (early + late)", "setting": "MCF-7 cells [8]; MCF-7, 2 μM", "value": 11.3, "unit": "%"},
      {"measurement": "Early apoptosis", "setting": "MCF-7 cells [8]; MCF-7, 4 μM", "value": 8.05, "unit": "%"},
      {"measurement": "Total apoptotic population (early + late)", "setting": "MCF-7 cells [8]; MCF-7, 4 μM", "value": 14.1, "unit": "%"},
      {"measurement": "Early apoptosis", "setting": "MCF-7 cells [8]; MCF-7, 6 μM", "value": 9.9, "unit": "%"},
      {"measurement": "Total apoptotic population (early + late)", "setting": "MCF-7 cells [8]; MCF-7, 6 μM", "value": 16.5, "unit": "%"},
      {"measurement": "G1 phase population", "setting": "4T1 cells [9]", "value": 50.1, "unit": "%"},
      {"measurement": "G2/M population", "setting": "4T1 cells [9]", "value": 41.1, "unit": "%"},
      {"measurement": "cytotoxicity at 25 µM", "setting": "MCF-7 cells [10]; Homo sapiens, MCF7, 48 h, read-out: Average cell death (%) MCF-7", "value": "75.14 ± 0.02", "unit": "%"},
      {"measurement": "IC50", "setting": "MCF-7 cells [10]; Homo sapiens, MCF7, 48 h, read-out: IC50 value, MCF-7", "value": "4.34 ± 0.31", "unit": "µM"},
      {"measurement": "Average cell death (%) MCF-7", "setting": "MCF-7 cells [10]; at 25 μM, 48 h, SRB assay", "value": "75.14 ±4.02", "unit": "%"}
    ]}
  ]
}
